According to ChEMBL document CHEMBL1145814, “Antiretroviral activity of semisynthetic derivatives of glycopeptide antibiotics” (J Med Chem, 2003):
Converted amounts (≈) assume the structure as drawn.

Tests used:
CCRF-CEM = assay: Inhibitory concentration against proliferation of human T-lymphocytic (CEM) cells; assay type: functional, cell-based; conditions: Homo sapiens, CCRF-CEM
Procedure, shortened: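 (5–7.5) × 10^4 cells per well were incubated with test compound at 37 °C in a humidified CO2 atmosphere. L1210 murine leukemia cells grew for 48 h, and CEM and Molt4/clone 8 human lymphocytes grew for 72 h. Cells were then counted with a Coulter counter. IC50 is the concentration inhibiting proliferation by 50%.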

Mus musculus [1] = species: Mus musculus; assay: Effective concentration of compound required to protect C3H/3T3 embryo murine fibroblasts against the MSV induced transformation; assay type: functional, organism-based; conditions: Mus musculus, C3H/3T3
Procedure, shortened: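 Monolayer murine embryo fibroblast C3H/3T3 cultures were infected with Moloney murine sarcoma virus at 75 focus-forming units and cultured with test compound. Transformation was examined microscopically on day 6 postinfection. EC50 is the concentration protecting cells against MSV-induced transformation by 50%.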

Mus musculus [2] = species: Mus musculus; assay: Minimal inhibitory concentration required to cause a microscopic detectable alteration of C3H/3T3 embryo murine fibroblast cell morphology; assay type: functional
Procedure, shortened: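 Uninfected C3H/3T3 murine embryo fibroblast cultures were exposed to test compound and checked microscopically for changes in cell morphology. The MIC is the concentration causing a microscopically detectable alteration of morphology.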

[3] = system: Human immunodeficiency virus 1; assay: Effective concentration of compound required to protect human T-lymphocytic cells against the cytopathogenicity of HIV-1; assay type: functional, organism-based; conditions: Human immunodeficiency virus 1
[4] = system: Human immunodeficiency virus 2; assay: Concentration required to protect human T-lymphocytic cells against the cytopathogenicity of HIV-2; assay type: functional, organism-based; conditions: Human immunodeficiency virus 2

SMILES | IC50 (CCRF-CEM) [µM] | EC50 (Mus musculus [1]) [µM] | MIC (Mus musculus [2]) [µM] | EC50 [3] [µM] | EC50 [4] [µM]
CCCCCCCCCCCCCCCCCCNCc1c(O)cc2c(c1O)-c1cc(ccc1O)C1NC(=O)C3NC(=O)C4NC(=O)C(Cc5ccc(c(Cl)c5)Oc5cc3cc(c5O)Oc3ccc(cc3Cl)C(O)C(NC1=O)C(=O)N[C@H]2C(=O)NC)NC(=O)C(N)c1ccc(O)c(c1)Oc1cc(O)cc4c1 (some centres not stated) | 60 | 4.7 | 100 (≈ 149 µg/mL) | 2.5 | 6
CCCCCCCCCCNC(=O)[C@@H]1NC(=O)C2NC(=O)C(NC(=O)C3NC(=O)C4NC(=O)C(Cc5ccc(c(Cl)c5)Oc5cc3cc(c5O)Oc3ccc(cc3Cl)C2O)NC(=O)C(N)c2ccc(O)c(c2)Oc2cc(O)cc4c2)c2ccc(O)c(c2)-c2c(O)cc(O)cc21 (some centres not stated) | 21 | – | – | 2.6 | 5.8
COC(=O)[C@@H]1NC(=O)C2NC(=O)C(NC(=O)C3NC(=O)C4NC(=O)C(NC(=O)C(N)c5ccc(O)c(c5)Oc5cc4cc(O)c5C)C(O)c4ccc(cc4)Oc4cc3cc(c4O)Oc3ccc(cc3)C2O)c2ccc(O)c(c2)-c2c(O)cc(O)cc21 (some centres not stated) | > 100 | 19 | > 100 | 25 | > 50
CC(C)CC(C(=O)NC1C(=O)NC(CC(N)=O)C(=O)NC2C(=O)NC3C(=O)NC(C(=O)N[C@@H](C(=O)O)c4cc(O)c(CN5CCN(Cc6ccc(-c7ccccc7)cc6)CC5)c(O)c4-c4cc3ccc4O)C(O)c3ccc(cc3)Oc3cc2cc(c3O)Oc2ccc(cc2Cl)C1O)N(C)C(=O)OC(C)(C)C (some centres not stated) | > 100 | 8.4 | > 100 | 4.5 | 4.5
O=C(NC1C(=O)NC2Cc3ccc(c(Cl)c3)Oc3cc4cc(c3O)Oc3ccc(cc3Cl)C(O)C3NC(=O)C(NC(=O)C4NC(=O)C(NC2=O)c2cc(O)cc(c2)Oc2cc1ccc2O)c1ccc(O)c(c1)-c1c(O)cc(O)cc1[C@H](C(=O)O)NC3=O)OCC1c2ccccc2-c2ccccc21 (some centres not stated) | 114 | 10 | 100 (≈ 142 µg/mL) | 17 | 15
NC(=O)CC1NC(=O)C(N)C(O)c2ccc(c(Cl)c2)Oc2cc3cc(c2O)Oc2ccc(cc2)C(O)C2NC(=O)C(NC(=O)C3NC1=O)c1ccc(O)c(c1)-c1c(cc(O)c(CNC3C4CC5CC(C4)CC3C5)c1O)[C@H](C(=O)O)NC2=O (some centres not stated) | > 250 | 47 | > 100 | 22 | 40
CN[C@H](CC(C)C)C(=O)N[C@H]1C(=O)N[C@@H](CC(N)=O)C(=O)N[C@H]2C(=O)N[C@H]3C(=O)N[C@H](C(=O)N[C@H](C(=O)O)c4cc(O)cc(O)c4-c4cc3ccc4O)[C@H](O)c3ccc(c(Cl)c3)Oc3cc2cc(c3O[C@@H]2O[C@H](CO)[C@@H](O)[C@H](O)[C@H]2O[C@H]2C[C@](C)(NCc3ccc(-c4ccc(Cl)cc4)cc3)C(O)[C@H](C)O2)Oc2ccc(cc2Cl)[C@H]1O (some centres not stated) [listing 1 of 2 here] | – | 7.7 | – | – | –
NC1Cc2ccc(c(Cl)c2)Oc2cc3cc(c2O)Oc2ccc(cc2Cl)C(O)C2NC(=O)C(NC(=O)C3NC(=O)C(c3cc(O)cc(Oc4cc(C5NC(=S)N(c6ccccc6)C5=O)ccc4O)c3)NC1=O)c1ccc(O)c(c1)-c1c(O)cc(O)cc1[C@H](C(=O)O)NC2=O (some centres not stated) | > 250 | 27 | > 100 | 15 | 37
COC(=O)[C@H]1NC(=O)C2NC(=O)C(NC(=O)[C@@H]3NC(=O)[C@H]4NC(=O)[C@H](NC(=O)[C@H](N)c5ccc(O)c(c5)Oc5cc4cc(O)c5C)[C@H](O)c4ccc(cc4)Oc4cc3cc(c4O)Oc3ccc(cc3)[C@H]2O[C@@H]2C[C@@H](N)[C@@H](O)[C@@H](C)O2)c2ccc(O)c(c2)-c2c(O)cc(O)cc21 | > 100 | 52 | > 100 | > 50 | > 250
NC1C(=O)NC2Cc3ccc(c(Cl)c3)Oc3cc4cc(c3O)Oc3ccc(cc3Cl)C(O)C(C(=O)O)NC(=O)C(c3ccc(O)c(-c5c(O)cc(O)cc5[C@@H](N)C(=O)O)c3)NC(=O)C4NC(=O)C(NC2=O)c2cc(O)cc(c2)Oc2cc1ccc2O (some centres not stated) | > 250 | 14 | > 100 | 22 | 32
CCCCc1ccc(CNCc2c(O)cc3c(c2O)-c2cc(ccc2O)C2NC(=O)C4NC(=O)C5NC(=O)C(Cc6ccc(c(Cl)c6)Oc6cc4cc(c6O)Oc4ccc(cc4Cl)C(O)C(NC2=O)C(=O)N[C@H]3C(=O)O)NC(=O)C(NC(=O)OC(C)(C)C)c2ccc(O)c(c2)Oc2cc(O)cc5c2)cc1 (some centres not stated) | 60 | 7.6 | > 100 | 20 | 8.3
CNC(=O)[C@@H]1NC(=O)C2NC(=O)C(NC(=O)C3NC(=O)C4NC(=O)C(Cc5ccc(c(Cl)c5)Oc5cc3cc(c5O)Oc3ccc(cc3Cl)C2O)NC(=O)C(NC(=O)OC23CC5CC(CC(C5)C2)C3)c2ccc(O)c(c2)Oc2cc(O)cc4c2)c2ccc(O)c(c2)-c2c(O)cc(O)cc21 (some centres not stated) | 88 | 8.7 | 100 (≈ 139 µg/mL) | 17 | 7.8
CN[C@H](CC(C)C)C(=O)N[C@H]1C(=O)N[C@@H](CC(N)=O)C(=O)N[C@H]2C(=O)N[C@H]3C(=O)N[C@H](C(=O)N[C@H](C(=O)NCc4ccc(-c5ccc(Cl)cc5)cc4)c4cc(O)cc(O)c4-c4cc3ccc4O)[C@H](O)c3ccc(c(Cl)c3)Oc3cc2cc(c3O[C@@H]2O[C@H](CO)[C@@H](O)[C@H](O)[C@H]2O[C@H]2C[C@](C)(N)C(O)[C@H](C)O2)Oc2ccc(cc2Cl)[C@H]1O (some centres not stated) [listing 1 of 2 here] | – | – | 20 (≈ 33 µg/mL) | – | –
COC(=O)[C@@H]1NC(=O)C2NC(=O)C(NC(=O)C(NC(=O)OC(C)(C)C)c3cc(Oc4ccc(CC(NC(=O)OCc5ccccc5)C(=O)O)cc4Cl)c(O)c(c3)Oc3ccc(cc3Cl)C2O)c2ccc(O)c(c2)-c2c(O)cc(O)cc21 (some centres not stated) | > 250 | 87 | > 100 | 17 | 17
CN[C@H](CC(C)C)C(=O)N[C@H]1C(=O)N[C@@H](CC(N)=O)C(=O)N[C@H]2C(=O)N[C@H]3C(=O)N[C@H](C(=O)N[C@H](C(=O)O)c4cc(O)cc(O)c4-c4cc3ccc4O)[C@H](O)c3ccc(c(Cl)c3)Oc3cc2cc(c3O[C@@H]2O[C@H](CO)[C@@H](O)[C@H](O)[C@H]2O[C@H]2C[C@](C)(NCc3ccc(-c4ccc(Cl)cc4)cc3)C(O)[C@H](C)O2)Oc2ccc(cc2Cl)[C@H]1O (some centres not stated) [listing 2 of 2 here] | – | – | > 25 | – | –
CCCCCCCCCCCCCCCCCCNCc1c(O)cc2c(c1O)-c1cc(ccc1O)C1NC(=O)C3NC(=O)C4NC(=O)C(Cc5ccc(c(Cl)c5)Oc5cc3cc(c5O)Oc3ccc(cc3Cl)C(O)C(NC1=O)C(=O)N[C@H]2C(=O)O)NC(=O)C(N)c1ccc(O)c(c1)Oc1cc(O)cc4c1 (some centres not stated) | 22 | 1.7 | 100 (≈ 148 µg/mL) | 4.5 | 7.8
NC(=O)C[C@@H]1NC(=O)C(N)C(O)c2ccc(c(Cl)c2)Oc2cc3cc(c2O)Oc2ccc(cc2)C(O)C2NC(=O)C(NC(=O)C3NC1=O)c1ccc(O)c(c1)-c1c(O)cc(O)cc1[C@H](C(=O)O)NC2=O (some centres not stated) | > 250 | > 100 | > 100 | 115 | > 250
O=C1NC2C(=O)NC3C(=O)NC4C(=O)NC(C(=O)N[C@@H](C(=O)O)c5cc(O)cc(O)c5-c5cc4ccc5O)C(O)c4ccc(c(Cl)c4)Oc4cc3cc(c4O)Oc3ccc(cc3Cl)CC1NC(=O)C(/N=C(\S)Nc1ccccc1)c1ccc(O)c(c1)Oc1cc(O)cc2c1 (some centres not stated) | 220 | 7.5 | 100 (≈ 133 µg/mL) | 6 | 8
CC(C)(C)OC(=O)NC1C(=O)NC2Cc3ccc(c(Cl)c3)Oc3cc4cc(c3O)Oc3ccc(cc3Cl)C(O)C3NC(=O)C(NC(=O)C4NC(=O)C(NC2=O)c2cc(O)cc(c2)Oc2cc1ccc2O)c1ccc(O)c(c1)-c1c(O)cc(O)cc1[C@H](C(=O)O)NC3=O (some centres not stated) | > 250 | 12 | > 100 | 13 | 20
NC1C(=O)NC2Cc3ccc(c(Cl)c3)Oc3cc4cc(c3O)Oc3ccc(cc3Cl)C(O)C3NC(=O)C(NC(=O)C4NC(=O)C(NC2=O)c2cc(O)cc(c2)Oc2cc1ccc2O)c1ccc(O)c(c1)-c1c(cc(O)c(CNC2C4CC5CC(C4)CC2C5)c1O)[C@H](C(=O)O)NC3=O (some centres not stated) | > 250 | 5.6 | 100 (≈ 136 µg/mL) | 25 | 37
CN[C@H](CC(C)C)C(=O)N[C@H]1C(=O)N[C@@H](CC(N)=O)C(=O)N[C@H]2C(=O)N[C@H]3C(=O)N[C@H](C(=O)N[C@H](C(=O)NCc4ccc(-c5ccc(Cl)cc5)cc4)c4cc(O)cc(O)c4-c4cc3ccc4O)[C@H](O)c3ccc(c(Cl)c3)Oc3cc2cc(c3O[C@@H]2O[C@H](CO)[C@@H](O)[C@H](O)[C@H]2O[C@H]2C[C@](C)(N)C(O)[C@H](C)O2)Oc2ccc(cc2Cl)[C@H]1O (some centres not stated) [listing 2 of 2 here] | – | > 2 | – | – | –
